Assay: Toxicity liver stage against HepG2, at 10uM
Type: cell-based
Parameters: test concentration 10 uM, cell line HepG2-A16-CD81EGFP
Details: human, HepG2-A16-CD81EGFP cells; read-out: INHIBITION
Procedure, shortened: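 Uninfected HepG2-A16-CD81EGFP cells, 3 × 10^3 per well, 1536-well, plated on prespotted compound at 10 μM final, parasite-free screening media added to match infected plates; puromycin 10 μM positive, DMSO 0.5% negative; run in parallel with 48 h PbLuc assay at 37 °C, 5% CO2; viability by CellTiter-Glo luminescence, normalized to controls.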

Row | SMILES | cytotoxicity at 10 µM [%]
1 | CN(CCNC(=O)Nc1cnn(C)c1)Cc1ccc(F)cc1 | 7.72
2 | Cc1ccc(N2N=C(C(N)=O)S(=O)(=O)c3cccnc32)cc1 | 4.28
3 | CS(=O)(=O)Cc1ccc(NC(=O)Cc2cccnc2)cc1F | 1.34
4 | Cc1ccc(C(O)CNC(=O)CCCc2ccccn2)o1 (stereo unspecified) | 0.166
5 | c1cncc(CN2CCC(c3csc4nccn34)CC2)c1 | 2.9
6 | Cc1nc(C)n(CC2CCCN(CCNC(=O)OC(C)(C)C)C2)n1 (stereo unspecified) | 1.08
7 | CC1(C)CC(n2cc3nc(N)[nH]cc-3c2=O)CC(C)(C)N1 | -12.8
8 | Cc1cccc(NC(=O)N2CCOCC(CN(C)C)C2)c1C (stereo unspecified) | 14.7
9 | CC(C)Nc1cc(N2CCC(n3cc(C4CCCC4)nn3)CC2)ncn1 | 7.81
10 | Cc1noc(C(C)C)c1C(=O)N1CCOCC1CC(=O)c1ccco1 (stereo unspecified) | 2.09
11 | C[C@@H]1CN(C2(C(=O)N3CCSCC3)Cc3ccccc3C2)C[C@H](C)O1 | 0.66
12 | Cc1cc(C)cc(OCCC(=O)NC2CC(=O)N(C)C2)c1 (stereo unspecified) | -1.68
13 | COc1ccc(C)cc1C(C)NC(=O)CCn1cncn1 (stereo unspecified) | -7.82
14 | OCCO[C@H]1C[C@@H](O)C12CCN(Cc1nc(C(F)(F)F)no1)CC2 | 0.145
15 | CC(C)Cn1ncc2cc(C(=O)N(C)CCc3ccccc3)cnc21 | -3.42
16 | CC(=O)N(C)C1CCCc2nc(C)sc21 (stereo unspecified) | -4.97
17 | O=C(Cn1cccc(S(=O)(=O)N2CCCC2)c1=O)c1ccccc1Cl | 1.08
18 | CCCNC(=O)NC(=O)CNC(C)(C)c1ccc2c(c1)OCO2 | -12.7
19 | COC(CNC(=O)N1CCC(n2cncn2)CC1)c1ccccc1 (stereo unspecified) | 4.33
20 | Cc1ccccc1CC(C)NC(=O)Nc1cnn(CC(N)=O)c1 (stereo unspecified) | -11.5
21 | CC(NCCc1nccn1Cc1ccccc1)c1cccs1 (stereo unspecified) | 3.68
22 | CCC1=N[C@@]2(CC[C@@H]3CN(C(=O)NC(C)C)C[C@@H]32)C(=O)N1C | -18
23 | CCOCCN1CCN(CC(O)c2ccc(C(F)(F)F)cc2)CC1 (stereo unspecified) | -16.6

Row | SMILES | cytotoxicity at 10 µM [%]
24 | O=c1cc(N2CCOCC2)cnn1CCc1ccc(F)cc1 | 8.01
25 | CS(=O)(=O)NCC(=O)NC1CCCN(c2ccccn2)C1 (stereo unspecified) | 1.76
26 | O=C1CCCN1CCc1noc(-c2ccsc2)n1 | 8.35
27 | Cc1cnn(CCCNC2Cc3ccccc3C2)c1 | 3.34
28 | CC(C)(C)c1ncc(C(=O)NCCNC(=O)c2ccc(O)cc2)s1 | 45.3
29 | Cc1noc(C)c1C(=O)N1CCC2(CC1)CC(Oc1ccccc1)CO2 (stereo unspecified) | 11.8
30 | COCCN1CCc2cc(C(=O)NC(C)C)c(NCC3CC3)nc2CC1 | 3.22
31 | CCCn1nc(C(=O)N(C)Cc2cnn(C)c2)ccc1=O | -143
32 | CC(=O)NC1CCCN(Cc2ccc(-n3ccnc3)cc2)C1 (stereo unspecified) | -57.4
33 | N#Cc1cccc(CN2C(=O)C3(CCNCC3)Nc3ccccc32)c1 | 0.529
34 | CN1CCC(n2nc(Cc3cccc(Cl)c3)nc2Cn2cnnn2)CC1 | -12.4
35 | COc1cc(N2CCC3(CCN(Cc4nccs4)CC3)C2)ncn1 | -36
36 | Cc1cc(CCC(=O)Nc2nncs2)nc(C2CCCN2)n1 (stereo unspecified) | -28
37 | CC(O)CN1CCN(C(=O)c2cccn2Cc2cccnc2)CC1 (stereo unspecified) | -9.15
38 | Cc1cc(C)n(C2CN(CC(=O)N(C)Cc3ccsc3)C2)n1 | -0.912
39 | COCCN1C(=O)CCC12CCN(C(=O)NC(C)C)CC2 | 4.45
40 | COCCN(Cc1ccc(C)o1)C(=O)Nc1nnc2ccccn12 | -1.59
41 | Cc1ccc(S(=O)(=O)N2CCc3nc(C4CCNCC4)ncc3C2)cc1 | -3.24
42 | CSCCC(Nc1nc(C)cc(C)n1)C(=O)NC1CCCC1 (stereo unspecified) | -4.87
43 | Cc1oc(C)c(C(=O)NCc2ccccn2)c1C | -0.729
44 | CCOc1ccnc(N2CCN(C(=O)c3c(CC)noc3C)CC2)n1 | -5.43
45 | Cc1nccn1CCC1CCN(C(C)C)CC1 | -20.7
46 | CC(NC(=O)c1ccc2c(c1)COC2)c1cccc(N2CCOC2=O)c1 (stereo unspecified) | 14.9

Row | SMILES | cytotoxicity at 10 µM [%]
47 | Cc1nn(C)c(C)c1CCC(=O)NCc1csc(N2CCCC2)n1 | -4.55
48 | Cc1cc(C)n2cc(CN3CCC(N4CCN(C)C4=O)CC3)nc2n1 | 3.66
49 | O=C(NC1CC1)N1C[C@@H]2CCN(C(=O)c3cscn3)[C@@H]2C1 | -0.025
50 | Cc1nc2ccccn2c1CC(=O)N[C@@H]1CC[C@@H](N2CCOCC2)[C@@H]1O | -1.68
51 | COc1cc(COCC2CCN(Cc3cccnc3)CC2)cc(OC)c1 | 0
52 | CCn1nnc2c1C(COC)CN(Cc1ccco1)C2 (stereo unspecified) | 0.73
53 | c1ccc(NCc2cn3c(n2)CN(Cc2cccnc2)CC3)nc1 | 1.52
54 | OCCOc1cc(F)ccc1NCc1nc(-c2cccs2)no1 | -46.1
55 | O=C(c1ccc(N2CCCC2)nn1)N1CCCC(n2cccn2)C1 (stereo unspecified) | -5.58
56 | O=C(COCC(F)(F)C(F)F)N1CCC2(CCCN(CCO)C2=O)C1 (stereo unspecified) | 8.77
57 | c1ccc(CC2CCN(Cc3ccnc(-c4cccnc4)n3)CC2)cc1 | 6.36
58 | O=C(NCC1CCCO1)C1CCN(Cc2nc(C3CC3)no2)CC1 (stereo unspecified) | 1.11
59 | Cc1nn(C)c(C)c1C1CCCN1Cc1nc2ccccc2n1C (stereo unspecified) | -14.4
60 | Cc1cc(C(=O)NC2CCC3(CCC(=O)N3CC3CC3)CC2)no1 (stereo unspecified) | -0.39
61 | COc1ncccc1CNC(=O)c1c[nH]c(=O)c(Br)c1 | -2.62
62 | Cc1cc(CN2CCC=C(CN(C)C(=O)c3ccco3)C2)no1 | 6.65
63 | CCCNC(=O)C1(Cc2cc(-c3ccccc3)no2)CCN(C(C)=O)C1 (stereo unspecified) | 6.6
64 | O=c1[nH]cc(N2CCOCC2)c(=O)[nH]1 | 6.36
65 | CN(c1ccc(-c2nc(C3CC3)no2)cn1)C1CCOCC1 | -10.8
66 | Cc1nc(N2CCN(C(=O)CC3CCCC3)CC2)c2cnn(C)c2n1 | 6.24
67 | COc1cccc(Cn2c(C)c(C)oc2=O)c1OC | -2.34
68 | COc1c(CNCCNC(=O)c2cccc(C)c2)c(C)nn1C | -6.64
69 | O=C(Nc1cc(Cl)ccn1)c1nc(N2CCCC2)ncc1Cl | -9.26

Row | SMILES | cytotoxicity at 10 µM [%]
70 | O=C(c1ccnnc1)N1C[C@H](OCC2CCOCC2)[C@H]2OCCC[C@H]21 | 3.86
71 | O=C(CNc1cc(Br)ccc1Br)NC1CCS(=O)(=O)C1 (stereo unspecified) | -5.88
72 | CCc1cc(CN(C)C(=O)c2cnon2)on1 | 9.83
73 | O=C(CNc1cc(F)ccc1OCC1CCCO1)N1CCOCC1 (stereo unspecified) | -12.6
74 | C[C@@H]1CN(C(=O)CCCN2CCOCC2)C[C@@]1(O)C1CC1 | 4.39
75 | c1ccc(CNCC2Cn3nncc3CO2)nc1 (stereo unspecified) | 4.93
76 | Cc1n[nH]c(C)c1CC(=O)N1CCCN(C)C2(CCN(C)CC2)C1 | 11.7
77 | c1cnc(N2Cc3nccn3CC(COc3cccnc3)C2)nc1 (stereo unspecified) | 10.7
78 | COCc1ccccc1CNC(=O)CNc1cccc(Cl)c1OC | 6.39
79 | CCc1nccn1CCC(=O)N1CCCC1c1ccc(F)cc1 (stereo unspecified) | 1.58
80 | Cc1nc(CNc2ncc(Br)cn2)n[nH]1 | -3.47
81 | CCCS(=O)(=O)N1CC[C@H]2O[C@H](c3nnc(C)o3)CC[C@H]21 | -77.4
82 | Cc1ccc(CC(=O)NCC(Cc2ccc(F)cc2)C(N)=O)cn1 (stereo unspecified) | 12
83 | CN(C)Cc1ccnc(NS(=O)(=O)Cc2cccc(F)c2)c1 | 1.76
84 | O=C(NC[C@]12COC[C@H]1CN(Cc1cccc(F)c1)C2)c1ccco1 | -66.7
85 | O=c1c2cn[nH]c2nc(SCCN2CCCC2)n1-c1ccccc1 | -2.03
86 | O=C(c1ccc[nH]1)N1CCN(C(c2ccccc2)C(F)(F)F)CC1 (stereo unspecified) | 8.3
87 | COCCn1cncc1Cn1ncc2ccccc2c1=O | 1.77
88 | CC(C)c1nn(C)c(N(C)C)c1CNCc1cccnc1 | -4.6
89 | O=C(CCCN1CCOC1=O)Nc1cnn(-c2ccccc2Cl)c1 | -4.56
90 | CC(C)(C)CN(CCC#N)C(=O)Nc1cccc(N2CCNC2=O)c1 | -9.86
91 | CC(=O)NC1CCc2ccc(S(=O)(=O)NCc3ncccc3C)cc21 (stereo unspecified) | 10.4
92 | CC(C)C(C)N(C(=O)c1cc2c([nH]c1=O)CCCC2=O)C1CC1 (stereo unspecified) | -3.45

Row | SMILES | cytotoxicity at 10 µM [%]
93 | CNC(=O)CCCNCc1c(C(C)C)nn(C)c1N(C)C | -12.7
94 | CCCC(O)CN1CC(C)(C)CN(C(=O)CCc2ccccc2)CC1=O (stereo unspecified) | -15.4
95 | COc1ccc2c3c1CN(S(C)(=O)=O)CC3=CC(C)(C)CO2 | 7.77
96 | CC(C(=O)NCC1CCN(c2ccncc2)CC1)S(C)(=O)=O (stereo unspecified) | 17.4
97 | Cc1cc(S(=O)(=O)N(CCO)C2CC2)ccc1F | 0.866
98 | C=C(C)COc1ccccc1C(=O)NCCCc1nnn[nH]1 | -1.82
99 | c1ccc2c(c1)CC(N1CCCC(NCc3ccc4nonc4c3)C1)C2 (stereo unspecified) | 5.6
100 | N#Cc1c(N2CCOCC2)nsc1-c1cccnc1 | 17
101 | CN(C)CCCNC(=O)CNC(=O)N1CCc2c([nH]c3ccccc23)C1 | 3.33
102 | CSCCC1c2nc[nH]c2CCN1Cc1cc(Cl)ccc1O (stereo unspecified) | 23.3
103 | Cc1cc(NCc2cc3n(n2)CCCN(C(=O)N(C)C)C3)ncn1 | -11.4
104 | Cc1cccc(C(=O)N2C[C@@H](OCc3ccncc3)[C@@H]3OCCC[C@@H]32)n1 | -5.06
105 | C1CN(CC2CCOCC2)Cc2c(CN3CCOCC3)nnn2C1 | -143
106 | Cc1ccc(-c2cc(CNC(=O)NC3CCCCNC3=O)on2)cc1 (stereo unspecified) | -145
107 | O=C(CCc1ccc(F)cc1)NCc1ccnc(NC2CC2)c1 | -8.78
108 | Cc1cc(C)c2[nH]c(C(=O)NCCN3CCCC3=O)c(C)c2c1 | 2.49
109 | O=C(CCc1ccccc1)N1CC(n2cncn2)C1 | -15.7
110 | Cc1ccccc1S(=O)(=O)NC(=O)C1(c2cccc(Cl)c2)CC1 | 1.97
111 | Cc1cc(NC(=O)CN2CCOC(Cn3cccn3)C2)n(C)n1 (stereo unspecified) | 5.56

From ChEMBL document CHEMBL4513216, “Probing the Open Global Health Chemical Diversity Library for Multistage-Active Starting Points for Next-Generation Antimalarials” (ACS Infect Dis, 2020)
